Values belong to the compound of their own block, whether it stands above or below them. The source made the active and inactive calls. The rule behind the calls is not given here.
Key:
Carbonic anhydrase 9 [1] = molecular target: T1, Carbonic anhydrase 9 (Homo sapiens, UniProt Q16790); experiment: Inhibition of recombinant human CA9 pre-incubated for 15 mins measured by phenol red dye based stopped flow CO2 hydration assay
Carbonic anhydrase 1 = Carbonic anhydrase 1 (Homo sapiens, UniProt P00915); experiment: Inhibition of recombinant human CA1 pre-incubated for 6 hrs measured by phenol red dye based stopped flow CO2 hydration assay
Outline: (§1)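 Stopped-flow CO2 hydration at 0.2 mM phenol red (557 nm) in 20 mM Hepes pH 7.5 with 20 mM Na2SO4, initial rates followed for 10–100 s. CO2 1.7–17 mM; ≥6 traces of the first 5–10% of reaction per inhibitor; uncatalysed rate subtracted. Inhibitor diluted in assay buffer down to 0.01 nM, preincubated with enzyme 6 h at room temperature. Values are means of 3 assays.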

Carbonic anhydrase 9 [2] = molecular target: T1, Carbonic anhydrase 9; experiment: Inhibition of recombinant human CA9 pre-incubated for 6 hrs measured by phenol red dye based stopped flow CO2 hydration assay; outline: as §1
Carbonic anhydrase 2 = Carbonic anhydrase 2 (Homo sapiens, UniProt P00918); experiment: Inhibition of recombinant human CA2 pre-incubated for 6 hrs measured by phenol red dye based stopped flow CO2 hydration assay; outline: as §1
Carbonic anhydrase 12 = Carbonic anhydrase 12 (Homo sapiens, UniProt O43570); experiment: Inhibition of recombinant human CA12 pre-incubated for 6 hrs measured by phenol red dye based stopped flow CO2 hydration assay; outline: as §1
HeLa = experiment: Antiproliferative activity against human HeLa cells assessed as cell viability measured after 72 hrs by SRB assay; assay type: functional, cell-based
Outline: (§2)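 SRB colorimetric assay on ATCC-sourced cell lines kept in RPMI or DMEM with 10% heat-inactivated FBS, penicillin 100 units/mL and streptomycin at 37 °C in humidified 5% CO2. Preliminary screen: each compound tested in triplicate at two fixed concentrations (10 and 100). Read-out is percent cell viability.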

COLO 205 = experiment: Antiproliferative activity against human COLO 205 cells assessed as cell viability measured after 72 hrs by SRB assay; assay type: functional, cell-based; outline: as §2
A549 = experiment: Antiproliferative activity against human A549 cells assessed as cell viability measured after 72 hrs by SRB assay; assay type: functional, cell-based; outline: as §2
HL-60 = experiment: Antiproliferative activity against human HL-60 cells assessed as cell viability measured after 72 hrs by SRB assay; assay type: functional, cell-based; outline: as §2
SK-OV-3 = experiment: Antiproliferative activity against human SK-OV-3 cells assessed as cell viability measured after 72 hrs by SRB assay; assay type: functional, cell-based; outline: as §2
MDA-MB-231 [3] = experiment: Antiproliferative activity against human MDA-MB-231 cells assessed as cell viability measured after 72 hrs by SRB assay; assay type: functional, cell-based; outline: as §2
MCF7 = experiment: Antiproliferative activity against human MCF7 cells assessed as cell viability measured after 72 hrs by SRB assay; assay type: functional, cell-based; outline: as §2
T47D [4] = experiment: Antiproliferative activity against human T47D cells assessed as cell viability measured after 72 hrs by SRB assay; assay type: functional, cell-based; outline: as §2
MDA-MB-231 [5] = experiment: cells; settings: Homo sapiens, MDA-MB-231, 72 h
T47D [6] = experiment: cells; settings: Homo sapiens, 72 h
T47D [7] = experiment: Induction of cell cycle arrest in human T47D cells assessed as accumulation of cells in G2/M phase at […] uM measured after 24 hrs by DNA flow cytometry assay (reference value: 16.59%); assay type: functional
T47D [8] = experiment: Induction of cell cycle arrest in human T47D cells assessed as accumulation of cells in sub-G1 phase at […] uM measured after 24 hrs by DNA flow cytometry assay (reference value: 2.41%); assay type: functional
T47D [9] = experiment: Induction of apoptosis in human T47D cells assessed as early apoptotic cells at […] uM measured after 24 hrs by Annexin V-FITC stain based flow cytometry method (reference value: 0.39%); assay type: functional
T47D [10] = experiment: Induction of apoptosis in human T47D cells assessed as late apoptotic cells at […] uM measured after 24 hrs by Annexin V-FITC stain based flow cytometry method (reference value: 0.17%); assay type: functional
T47D [11] = experiment: Induction of apoptosis in human T47D cells assessed as necrotic cells at […] uM measured after 24 hrs by Annexin V-FITC stain based flow cytometry method (reference value: 1.91%); assay type: functional
T47D [12] = experiment: Induction of apoptosis in human T47D cells assessed as viable cells at […] uM measured after 24 hrs by Annexin V-FITC stain based flow cytometry method; assay type: functional, cell-based; settings: dose 2.45 µM
T47D [13] = experiment: Induction of apoptosis in human T47D cells assessed as viable cells at […] uM measured after 24 hrs by Annexin V-FITC stain based flow cytometry method relative to control; assay type: functional, cell-based; settings: dose 7.56 µM

Sequence of Carbonic anhydrase 1 (P00915 whole entry): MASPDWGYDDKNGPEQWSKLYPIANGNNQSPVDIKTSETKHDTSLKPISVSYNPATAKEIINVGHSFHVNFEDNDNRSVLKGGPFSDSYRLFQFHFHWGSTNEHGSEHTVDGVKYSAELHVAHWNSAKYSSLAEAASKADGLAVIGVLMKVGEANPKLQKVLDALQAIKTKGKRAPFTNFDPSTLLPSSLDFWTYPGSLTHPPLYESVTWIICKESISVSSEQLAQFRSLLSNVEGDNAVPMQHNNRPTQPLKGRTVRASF
Sequence of Carbonic anhydrase 12 (O43570 whole entry): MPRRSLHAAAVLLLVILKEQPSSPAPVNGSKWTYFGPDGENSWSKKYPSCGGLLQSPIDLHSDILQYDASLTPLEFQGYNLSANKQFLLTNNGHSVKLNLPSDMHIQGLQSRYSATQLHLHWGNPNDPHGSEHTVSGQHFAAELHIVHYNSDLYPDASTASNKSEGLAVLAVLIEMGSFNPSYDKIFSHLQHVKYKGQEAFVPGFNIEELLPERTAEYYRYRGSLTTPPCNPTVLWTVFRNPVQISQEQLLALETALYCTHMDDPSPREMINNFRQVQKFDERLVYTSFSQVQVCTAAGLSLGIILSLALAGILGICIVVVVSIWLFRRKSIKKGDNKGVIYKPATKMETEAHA

Ki (Carbonic anhydrase 9 [1]): 0.0248 µM
SMILES: NS(=O)(=O)c1ccc(CCNC(=O)Cn2cc(F)c(=O)[nH]c2=O)cc1

Ki (Carbonic anhydrase 1): > 10 µM
Ki (Carbonic anhydrase 9 [2]): 0.0165 µM
Ki (Carbonic anhydrase 2): > 10 µM
Ki (Carbonic anhydrase 12): 0.0232 µM
IC50 (MDA-MB-231 [5]): 32 µM
IC50 (T47D [6]): 13.2 µM
SMILES: Cc1cc(=O)oc2cc(NC(=O)Cn3cc(F)c(=O)[nH]c3=O)ccc12
growth inhibition (GI) (HeLa): inactive
growth inhibition (GI) (COLO 205): inactive
growth inhibition (GI) (A549): inactive
growth inhibition (GI) (HL-60): inactive
growth inhibition (GI) (SK-OV-3): inactive
growth inhibition (GI) (MDA-MB-231 [3]): Active
growth inhibition (GI) (MCF7): inactive
growth inhibition (GI) (T47D [4]): Active

Ki (Carbonic anhydrase 9 [1]): 0.0038 µM
SMILES: NS(=O)(=O)c1ccc(-n2cc(Cn3cc(F)c(=O)[nH]c3=O)nn2)c(Br)c1

Ki (Carbonic anhydrase 9 [1]): 0.0048 µM
SMILES: NS(=O)(=O)c1ccc(NC(=O)Cn2cc(F)c(=O)[nH]c2=O)cc1

Ki (Carbonic anhydrase 9 [1]): 0.0447 µM
SMILES: NS(=O)(=O)c1cccc(NC(=O)Cn2cc(F)c(=O)[nH]c2=O)c1

Ki (Carbonic anhydrase 1): > 10 µM
Ki (Carbonic anhydrase 9 [2]): 0.173 µM
Ki (Carbonic anhydrase 2): > 10 µM
Ki (Carbonic anhydrase 12): 0.408 µM
SMILES: Cc1cc(=O)oc2cc(-n3cc(Cn4cc(F)c(=O)[nH]c4=O)nn3)ccc12

Ki (Carbonic anhydrase 9 [1]): 0.0042 µM
IC50 (MDA-MB-231 [5]): 40.9 µM
IC50 (T47D [6]): 18.9 µM
SMILES: NS(=O)(=O)c1ccc(CCN(Cc2ccc(Cl)cc2)C(=O)Cn2cc(F)c(=O)[nH]c2=O)cc1
growth inhibition (GI) (HeLa): inactive
growth inhibition (GI) (COLO 205): inactive
growth inhibition (GI) (A549): inactive
growth inhibition (GI) (HL-60): inactive
growth inhibition (GI) (SK-OV-3): inactive
growth inhibition (GI) (MDA-MB-231 [3]): Active
growth inhibition (GI) (MCF7): inactive
growth inhibition (GI) (T47D [4]): Active

Ki (Carbonic anhydrase 9 [1]): 0.0118 µM
SMILES: NS(=O)(=O)c1ccc(CCN(Cc2ccc(F)cc2)C(=O)Cn2cc(F)c(=O)[nH]c2=O)cc1

Ki (Carbonic anhydrase 9 [1]): 0.0268 µM
SMILES: CN(C)c1ccc(CN(CCc2ccc(S(N)(=O)=O)cc2)C(=O)Cn2cc(F)c(=O)[nH]c2=O)cc1

Ki (Carbonic anhydrase 9 [1]): 0.0112 µM
SMILES: NS(=O)(=O)c1ccc(-n2cc(Cn3cc(F)c(=O)[nH]c3=O)nn2)c(Cl)c1

Ki (Carbonic anhydrase 9 [1]): 0.0035 µM
SMILES: NS(=O)(=O)c1ccc(CCN(Cc2ccccc2)C(=O)Cn2cc(F)c(=O)[nH]c2=O)cc1

Ki (Carbonic anhydrase 1): > 10 µM
Ki (Carbonic anhydrase 9 [2]): 0.0368 µM
Ki (Carbonic anhydrase 2): > 10 µM
Ki (Carbonic anhydrase 12): 0.0144 µM
SMILES: O=C(Cn1cc(F)c(=O)[nH]c1=O)Oc1ccc2ccc(=O)oc2c1

Ki (Carbonic anhydrase 9 [1]): 0.0019 µM
IC50 (MDA-MB-231 [5]): 6.86 µM
IC50 (T47D [6]): 2.45 µM
SMILES: COc1ccc(CN(CCc2ccc(S(N)(=O)=O)cc2)C(=O)Cn2cc(F)c(=O)[nH]c2=O)cc1
Activity (T47D [7]; 2.45 µM): 35.47%
Activity (T47D [8]; 2.45 µM): 18.04%
Activity (T47D [9]; 2.45 µM): 7.31%
Activity (T47D [10]; 2.45 µM): 12.19%
Activity (T47D [11]; 2.45 µM): 2.51%
Activity (T47D [12]): Active
growth inhibition (GI) (HeLa): inactive
growth inhibition (GI) (COLO 205): inactive
growth inhibition (GI) (A549): inactive
growth inhibition (GI) (HL-60): inactive
growth inhibition (GI) (SK-OV-3): inactive
growth inhibition (GI) (MDA-MB-231 [3]): Active
growth inhibition (GI) (MCF7): inactive
growth inhibition (GI) (T47D [4]): Active

Ki (Carbonic anhydrase 9 [1]): 0.0049 µM
SMILES: N#Cc1ccc(CN(CCc2ccc(S(N)(=O)=O)cc2)C(=O)Cn2cc(F)c(=O)[nH]c2=O)cc1

Ki (Carbonic anhydrase 9 [1]): 0.105 µM
SMILES: NS(=O)(=O)c1cccc(-n2cc(Cn3cc(F)c(=O)[nH]c3=O)nn2)c1

Ki (Carbonic anhydrase 9 [1]): 0.453 µM
IC50 (MDA-MB-231 [5]): 25.5 µM
IC50 (T47D [6]): 7.56 µM
SMILES: NS(=O)(=O)c1ccc(O)c(NC(=O)Cn2cc(F)c(=O)[nH]c2=O)c1
Activity (T47D [7]; 7.56 µM): 26.83%
Activity (T47D [8]; 7.56 µM): 12.72%
Activity (T47D [13]): Active
Activity (T47D [9]; 7.56 µM): 3.59%
Activity (T47D [10]; 7.56 µM): 9.62%
Activity (T47D [11]; 7.56 µM): 1.36%
growth inhibition (GI) (HeLa): inactive
growth inhibition (GI) (COLO 205): inactive
growth inhibition (GI) (A549): inactive
growth inhibition (GI) (HL-60): inactive
growth inhibition (GI) (SK-OV-3): inactive
growth inhibition (GI) (MDA-MB-231 [3]): Active
growth inhibition (GI) (MCF7): inactive
growth inhibition (GI) (T47D [4]): Active

Ki (Carbonic anhydrase 9 [1]): 0.00047 µM
IC50 (MDA-MB-231 [5]): 22.9 µM
IC50 (T47D [6]): 33.5 µM
SMILES: NS(=O)(=O)c1ccc(-n2cc(Cn3cc(F)c(=O)[nH]c3=O)nn2)cc1
growth inhibition (GI) (HeLa): inactive
growth inhibition (GI) (COLO 205): inactive
growth inhibition (GI) (A549): inactive
growth inhibition (GI) (HL-60): inactive
growth inhibition (GI) (SK-OV-3): inactive
growth inhibition (GI) (MDA-MB-231 [3]): Active
growth inhibition (GI) (MCF7): inactive
growth inhibition (GI) (T47D [4]): Active

Ki (Carbonic anhydrase 9 [1]): 0.0292 µM
SMILES: NS(=O)(=O)c1ccc(CNC(=O)Cn2cc(F)c(=O)[nH]c2=O)cc1

Reference: ChEMBL document CHEMBL4765260, “Inclusion of a 5-fluorouracil moiety in nitrogenous bases derivatives as human carbonic anhydrase IX and XII inhibitors produced a targeted action against MDA-MB-231 and T47D breast cancer cells” (Eur J Med Chem, 2020)
